# Measurements of several laboratories.
# Lines come from different studies, so protocols differ.
# MTNR1A: Melatonin receptor type 1A (MTNR1A, Homo sapiens, UniProt P48039)
Compound,target,assay,test system,conditions,quantity,value
Nc1ncc(-c2nc(N3CCOCC3)nc(N3CCOCC3)n2)c(C(F)F)n1,"Aurora kinase A (AURKA, Homo sapiens, UniProt O14965)","binding, competition with immobilised ligand",,10 µM,remaining binding,52%
COc1ccc2[nH]cc(CCNC(=O)CI)c2c1,MTNR1A,"β-arrestin recruitment, agonist",CHO-K1,90 min,Emax,92%
CCN(CC)CCCC[C@H](NC(=O)[C@H](CC(C)C)NC(=O)[C@H](C)NC(=O)[C@H](Cc1ccccc1)NC(=O)c1ccc(C(C)(C)C)cc1)C(=O)N[C@@H](CO)C(=O)OC,MTNR1A,"ligand displacement, radioligand",,10 µM,remaining binding,92.1%
CN[C@@]1(c2ccccc2Cl)CCCCC1=O,"Fatty-acid amide hydrolase 1 (FAAH, Homo sapiens, UniProt O00519)","enzyme activity, inhibitor",,30 µM,inhibition,11%
Cc1nn(C)cc1-c1nc2c(N3CCN(Cc4ccc(Cl)cc4)CC3)c(Cl)cnc2[nH]1,"Tyrosine-protein kinase receptor Tie-1 (TIE1, Homo sapiens, UniProt P35590)","binding, competition with immobilised ligand",,1 µM,remaining binding,47%
CCC(N)Cc1cc(OC)c(COC)cc1OC (stereo not drawn),"5-hydroxytryptamine receptor 2C (HTR2C, Homo sapiens, UniProt P28335)","G protein activation, agonist, BRET",,,Emax,82%
C#Cc1n[nH]c2c(-c3cn([C@@H](C)c4ccccn4)c(=O)[nH]c3=O)cc(F)cc12,"Aurora kinase C (AURKC, Homo sapiens, UniProt Q9UQB9)","enzyme activity, inhibitor",,0.1 µM,inhibition,1.4%
COc1ncccc1-c1cnn2ccc(N3CCN(C(=O)OC(C)C)CC3)nc12,"Activin receptor type-2B (ACVR2B, Homo sapiens, UniProt Q13705)","binding, competition with immobilised ligand",,1 µM,remaining binding,69%
COc1ccc2cccc(C(CO)CNC(=O)CF)c2c1 (stereo not drawn),MTNR1A,"β-arrestin recruitment, agonist",CHO-K1,90 min,Emax,101%
